# In ChEMBL document CHEMBL1158477, “Synthesis, in vivo evaluation, and molecular modeling studies of new pyrazolo[5,1-c][1,2,4]benzotriazine 5-oxide derivatives. Identification of a bifunctional hydrogen bond area related to the inverse agonism” (J Med Chem, 2009):
# Active and inactive are the calls of the source. No cut-off for these calls is given here.
# Tests used:
# Mus musculus [1] = test: Anticonvulsant activity against pentylenetetrazole-induced convulsions in CD1 albino mouse assessed as absence of convulsions at 1 mg/kg, ip preincubated for 30 mins before pentylenetetrazole challenge measured for 30 mins; format: functional, organism-based; design: dose 1 mg/kg
# In short: (§1)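 Male CD-1 mice (22-24 g), drug in isotonic saline given ip; PTZ 90 mg/kg sc injected 30 min after drug. Occurrence of clonic generalized convulsions noted over 30 min, with shock and convulsion latency recorded. Controls received 1% CMC.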
# Mus musculus [2] = test: Effect on ethanol-induced sleeping time in CD1 albino mouse assessed as increase in duration of loss of righting reflex at 1 mg/kg, ip preincubated 30 mins before ethanol challenge; format: functional, organism-based; design: dose 1 mg/kg
# In short: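 Male CD-1 mice given drug ip in saline. Ethanol 4 g/kg ip injected 30 min after drug. Duration of loss of righting reflex taken as sleep time, capped at 210 min. Mean of 15-20 mice per group.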
# Mus musculus [3] = test: Anxiolytic activity in CD1 albino mouse at 1 mg/kg, ip after 20 mins by light/dark box test in presence of flumazenil; format: functional, organism-based; design: dose 1 mg/kg
# In short: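 Male CD-1 mice given drug ip in saline, tested in a light/dark box. Number of transfers between compartments and time spent in the illuminated side recorded. Flumazenil given ip at 100 mg/kg as antagonist.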
# Mus musculus [4] = test: Anticonvulsant activity against pentylenetetrazole-induced shock in CD1 albino mouse assessed as absence of shocks at 1 mg/kg, ip preincubated for 30 mins before pentylenetetrazole challenge measured for 30 mins; format: functional, organism-based; design: dose 1 mg/kg; in short: as §1
# Mus musculus [5] = test: Effect on ethanol-induced sleeping time in CD1 albino mouse assessed as increase in duration of loss of righting reflex at 10 mg/kg, po preincubated 30 mins before ethanol challenge; format: functional, organism-based; design: dose 10 mg/kg
# Mus musculus [6] = test: Effect on explorative capacity in CD1 albino mouse assessed as curiosity-related number of head plugging activity on hole at 3 mg/kg, po after 30 mins by hole-board test; format: functional
# In short: (§2)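 Hole-board test in male CD-1 mice: animals placed singly on the board and allowed to explore panel and holes. Test run 30 min after po dosing in 1% CMC (10 mL/kg). Hole entries (curiosity) and plane movements (spontaneous motility) counted; 10 mice per group, compared with CMC controls.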
# Mus musculus [7] = test: Anxiolytic activity in CD1 albino mouse at 10 mg/kg, po after 30 mins by light/dark box test; format: functional, organism-based; design: dose 10 mg/kg
# In short: (§3)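 Male CD-1 mice (22-24 g) given test substance po in 1% CMC (10 mL/kg), tested 30 min later in a light/dark box. Transfers between compartments and time spent in the illuminated side were measured. Values are mean ± SEM of 15-20 mice; compared with controls.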
# [8] = Displacement of [3H]flumazenil from GABAA/Benzodiazepine receptor in bovine brain; design: species or system Bos taurus
# In short: (§4)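 Bovine brain membranes; displacement of specific [3H]flumazenil (Ro15-1788) binding. Percent inhibition measured at 10 μM; Ki determined only when inhibition at that concentration exceeded 80%. Ki given as mean ± SEM of five determinations.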
# Mus musculus [9] = test: Anticonvulsant activity against pentylenetetrazole-induced shock in CD1 albino mouse assessed as shock latency at 30 mg/kg, po preincubated for 30 mins before pentylenetetrazole challenge measured for 30 mins (RVb=253.1 +/- 13 seconds); format: functional
# Mus musculus [10] = test: Effect on ethanol-induced sleeping time in CD1 albino mouse assessed as increase in duration of loss of righting reflex at 3 mg/kg, po preincubated 30 mins before ethanol challenge; format: functional, organism-based; design: dose 3 mg/kg
# Mus musculus [11] = test: Anxiolytic activity in CD1 albino mouse at 30 mg/kg, po after 30 mins by light/dark box test; format: functional, organism-based; design: dose 30 mg/kg; in short: as §3
# Mus musculus [12] = test: Anxiolytic activity in CD1 albino mouse at 3 mg/kg, po after 30 mins by light/dark box test; format: functional, organism-based; design: dose 3 mg/kg; in short: as §3
# Mus musculus [13] = test: Effect on motor coordination in CD1 albino mouse assessed as number of falls form rotarod at 10 mg/kg, po […] measured for 30 seconds after 30 mins of dosing by rotarod test; format: functional
# In short: (§5)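 Rota-rod in male CD-1 mice with a pretest. Test substance given po in 1% CMC; falls from the rotating rod counted over 30 s, assessed 30 min after treatment.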
# Mus musculus [14] = test: Anticonvulsant activity against pentylenetetrazole-induced shock in CD1 albino mouse assessed as shock latency at 3 mg/kg, po preincubated for 30 mins before pentylenetetrazole challenge measured for 30 mins (RVb=253.1 +/- 13 seconds); format: functional
# Mus musculus [15] = test: Effect on explorative capacity in CD1 albino mouse assessed as curiosity-related number of head plugging activity on hole at 30 mg/kg, po after 30 mins by hole-board test; format: functional; in short: as §2
# Mus musculus [16] = test: Effect on explorative capacity in CD1 albino mouse assessed as curiosity-related number of head plugging activity on hole at 10 mg/kg, po after 30 mins by hole-board test; format: functional; in short: as §2
# Mus musculus [17] = test: Anticonvulsant activity against pentylenetetrazole-induced convulsions in CD1 albino mouse assessed as convulsion latency at 30 mg/kg, po preincubated for 30 mins before pentylenetetrazole challenge measured for 30 mins (RVb=599 +/- 37.6 seconds); format: functional
# Mus musculus [18] = test: Effect on learning and memory process in CD1 albino mouse assessed as improvement in retention latency at 10 mg/kg, po after 24 hrs by passive avoidance test; format: functional, organism-based; design: dose 10 mg/kg
# In short: (§6)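 Step-through passive avoidance in a two-compartment box (lit and dark compartments joined by a guillotine door). Male CD-1 mice dosed po (1% CMC) 30 min before training; retention tested 24 h later. Training and retention latencies recorded; mean ± SEM of 15-20 mice versus controls.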
# Mus musculus [19] = test: Anxiolytic activity in CD1 albino mouse at 10 mg/kg, po after 30 mins by light/dark box test in presence of flumazenil; format: functional, organism-based; design: dose 10 mg/kg
# In short: (§7)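 Light/dark box in male CD-1 mice. Test substance given po in 1% CMC 30 min before the test, with flumazenil 100 mg/kg ip (saline) co-treatment. Transfers between compartments and time in the lit side recorded. Mean ± SEM of 15-20 mice.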
# Mus musculus [20] = test: Effect on motor coordination in CD1 albino mouse assessed as number of falls form rotarod at 3 mg/kg, po administered 60 mins before test measured for 30 seconds after 30 mins of drug infusion by rotarod test; format: functional; in short: as §5
# Mus musculus [21] = test: Effect on motor coordination in CD1 albino mouse assessed as number of falls form rotarod at 30 mg/kg, po […] measured for 30 seconds after 30 mins of drug infusion by rotarod test; format: functional; in short: as §5
# Mus musculus [22] = test: Anticonvulsant activity against pentylenetetrazole-induced convulsions in CD1 albino mouse assessed as convulsion latency at 3 mg/kg, po preincubated for 30 mins before pentylenetetrazole challenge measured for 30 mins (RVb=599 +/- 37.6 seconds); format: functional
# Mus musculus [23] = test: Anticonvulsant activity against pentylenetetrazole-induced shock in CD1 albino mouse assessed as shock latency at 10 mg/kg, po preincubated for 30 mins before pentylenetetrazole challenge measured for 30 mins (RVb=253.1 +/- 13 seconds); format: functional
# Mus musculus [24] = test: Effect on spontaneous motility in CD1 albino mouse assessed as number of movement on plane board at 3 mg/kg, po after 30 mins by hole-board test; format: functional; in short: as §2
# Mus musculus [25] = test: Effect on spontaneous motility in CD1 albino mouse assessed as number of movement on plane board at 30 mg/kg, po after 30 mins by hole-board test; format: functional; in short: as §2
# Bos taurus = species: Bos taurus; test: Displacement of [3H]flumazenil from GABAA/Benzodiazepine receptor in bovine brain at 10 uM; in short: as §4
# Mus musculus [26] = test: Anxiolytic activity in CD1 albino mouse at 30 mg/kg, po after 30 mins by light/dark box test in presence of flumazenil; format: functional, organism-based; design: dose 30 mg/kg; in short: as §7
# Mus musculus [27] = test: Effect on ethanol-induced sleeping time in CD1 albino mouse assessed as reduction in duration of loss of righting reflex at 30 mg/kg, po preincubated 30 mins before ethanol challenge; format: functional, organism-based; design: dose 30 mg/kg
# Mus musculus [28] = test: Effect on learning and memory process in CD1 albino mouse assessed as improvement in retention latency at 30 mg/kg, po after 24 hrs by passive avoidance test; format: functional, organism-based; design: dose 30 mg/kg; in short: as §6
# Mus musculus [29] = test: Effect on spontaneous motility in CD1 albino mouse assessed as number of movement on plane board at 10 mg/kg, po after 30 mins by hole-board test; format: functional; in short: as §2
# Mus musculus [30] = test: Anticonvulsant activity against pentylenetetrazole-induced convulsions in CD1 albino mouse assessed as convulsion latency at 10 mg/kg, po preincubated for 30 mins before pentylenetetrazole challenge measured for 30 mins (RVb=599 +/- 37.6 seconds); format: functional
# Mus musculus [31] = test: Effect on learning and memory process in CD1 albino mouse assessed as decrease in retention latency at 30 mg/kg, po after 24 hrs by passive avoidance test; format: functional, organism-based; design: dose 30 mg/kg; in short: as §6
# Mus musculus [32] = test: Effect on ethanol-induced sleeping time in CD1 albino mouse assessed as increase in duration of loss of righting reflex at 30 mg/kg, po preincubated 30 mins before ethanol challenge; format: functional, organism-based; design: dose 30 mg/kg
# Mus musculus [33] = test: Effect on learning and memory process in CD1 albino mouse assessed as decrease in retention latency at 10 mg/kg, po after 24 hrs by passive avoidance test; format: functional, organism-based; design: dose 10 mg/kg; in short: as §6
compound,measurement,setting,value
CN1C(=O)CN=C(c2ccccc2)c2cc(Cl)ccc21,Activity,Mus musculus [1],Active
same,Activity,Mus musculus [2],Active
same,Activity,Mus musculus [3],inactive
same,Activity,Mus musculus [4],Active
[O-][n+]1nc2c(I)cnn2c2cc(OCc3ccccc3)ccc21,Activity,Mus musculus [5],inactive
same,Activity,Mus musculus [6],29
same,Activity,Mus musculus [7],Active
same,Ki,[8],1.1 nM
same,Activity,Mus musculus [9],354 s
same,Activity,Mus musculus [10],inactive
same,Activity,Mus musculus [11],Active
same,Activity,Mus musculus [12],Active
same,Activity,Mus musculus [13],2.2
same,Activity,Mus musculus [14],375 s
same,Activity,Mus musculus [15],28.7
same,Activity,Mus musculus [16],22.7
same,Activity,Mus musculus [17],479.7 s
same,Activity,Mus musculus [18],Active
same,Activity,Mus musculus [19],inactive
same,Activity,Mus musculus [20],1.5
same,Activity,Mus musculus [21],1.7
same,Activity,Mus musculus [22],380.2 s
same,Activity,Mus musculus [23],266.1 s
same,Activity,Mus musculus [24],54.3
same,Activity,Mus musculus [25],54.5
same,Activity,Bos taurus,> 80%
same,Activity,Mus musculus [26],inactive
same,Activity,Mus musculus [27],Active
same,Activity,Mus musculus [28],Active
same,Activity,Mus musculus [29],66.9
same,Activity,Mus musculus [30],360.8 s
CC(Oc1ccc2c(c1)n1ncc(I)c1n[n+]2[O-])c1ccccc1 (stereo in doubt; (+)-16),Activity,Mus musculus [5],Active
same,Activity,Mus musculus [7],Active
same,Activity,Mus musculus [11],Active
same,Activity,Bos taurus,> 80%
same,Activity,Mus musculus [26],inactive
same,Activity,Mus musculus [31],Active
same,Activity,Mus musculus [32],Active
same,Activity,Mus musculus [33],Active
